Shown are actives, neighbours in structure and some others; about 1.6% of the full set was active somewhere.
Dynein cargo inh – blocks dynein driven cargo transport along microtubules. 3617.4 mouse cells, GR-EGFP nuclear translocation imaging; test concentration mostly 20 µM; stimulated with dexamethasone, 1 µM; hits give low values. z-score, hits read low. 220,000 compounds, 0.47% hits. AID 1381;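 active = plate z-score of nuclear minus cytoplasmic receptor signal below a set negative limit, without overly bright fluorescence or cell loss, cut at about -3.5 in these data, passing the limit was not always enough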;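 note: z-score of nuclear minus cytoplasmic ring GR-EGFP intensity difference per well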
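medium = tetracycline-free induction medium containing charcoal-stripped FBS | also added = 1.0 µM final dexamethasone stimulus | schedule = 48 h induction, 1 h compound, 30 min dex at 37 °C | technique = fixed, Hoechst-stained cells imaged at 10x for EGFP | measure = GR-EGFP nuclear translocation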
TLR9-MyD88 inh – TLR9-MyD88 interaction inhibition | Q9NR96+Q99836 | 340,000 compounds, 0.21% hits | inhibition, % at 4.98 µM | CHO BLA complementation TLR9-MyD88, CCF4 FRET ratio;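 active = inhibition above the mean over all tested compounds plus 3 SD, cut at about 21% in these data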;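 note: 0% = DMSO only wells and 100% = clavulanate BLA inhibitor control wells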
NOD2-RIPK2 inh – blocks binding of human NOD2 to RIPK2. O43353. CHO BLA complementation NOD2-RIPK2, CCF4 ratio. inhibition, % at 4.98 µM. 360,000 compounds, 0.38% hits; in the data active = inhibition above about 21%;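 note: 0% = vehicle only and 100% = reference blocker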
ABHD5 PLIN5 PPI – blocks binding of human ABHD5 to perilipin-5; Split G. princeps luciferase complementation, luminescence, 4 h; inhibition, % at 4 µM; 360,000 compounds, 0.78% hits;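 active = inhibition above the mean inhibition across every tested compound plus 3 SD, cut at about 22% in these data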;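 note: 0% = DMSO only wells and the 100% control is not disclosed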
B2AR ag – agonists of human beta-2 adrenergic receptor inducing internalization. P07550. Am2.2-beta2AR cells, FAP receptor internalization, flow cytometry. response, % (test concentration not listed). 340,000 compounds, 0.43% hits. AID 504454;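 active = response above a set limit, near 3 SD of response in nonfluorescent compounds, cut at about 42% in these data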
TLR4 MyD88 comp – TLR4-MyD88 interaction inhibition in cells; HeLa CL3-4 TLR4/MyD88 BLA complementation, FRET ratio; O00206+Q99836; 200,000 compounds, 0.18% hits; inhibition, % at 8.4 µM; in the data active = inhibition above about 25%;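 note: 0% = vehicle and 100% = reference inhibitor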
ABHD5-PLIN5 conf – ABHD5-PLIN5 interaction inhibition, confirmed; biochemical ABHD5-PLIN5 interaction, luminescence; shares compounds with ABHD5 PLIN5 PPI; 2,200 compounds, 67% hits; inhibition, % at 4 µM; in the data active = inhibition above about 23%;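 note: 0% = DMSO vehicle wells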
HNF4 split-luc – HNF4 split-luciferase signal hit, counter-screen. shares compounds with ABHD5 PLIN5 PPI. AID 651674. 2,200 compounds, 77% hits. inhibition, % at 4 µM. HNF4 dimerization, luminescence, biochemical;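 active = mean inhibition across replicate wells exceeding the computed hit threshold, cut at about 13% in these data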;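 note: light from luciferase halves that rejoin when HNF4 fusion proteins dimerize; 0% = DMSO only wells and the 100% control is not given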
* hit, by the source's call; / = not tested or not shown.

SMILES	Dynein cargo inh	TLR9-MyD88 inh	NOD2-RIPK2 inh	ABHD5 PLIN5 PPI	B2AR ag	TLR4 MyD88 comp	ABHD5-PLIN5 conf	HNF4 split-luc
C=CCc1cc(/C=C/c2nc(O)c([N+](=O)[O-])c(=O)[nH]2)cc(OC)c1O	0.0521	-10.9	-6.2	26.7*	-2.7	-2.3	42.2*	32.4*
O=C(OCC(=O)N1CCN(c2ccccc2)CC1)c1cc(Br)ccc1Cl	/	-0.8	-20.2	2.0	-9.2	/	/	/
COc1ccc(S(=O)(=O)NC(=O)C2(C)CCN2C(=O)C2(c3ccccc3)CC2)cc1 (configuration not stated)	/	/	-3.3	-1.2	/	/	/	/
CCOC(=O)C1=C(COC(=O)Cc2c(F)cccc2Cl)NC(=O)NC1C (configuration not stated)	/	8.7	1.3	8.0	-1.0	/	/	/
CC1CCCCC1NC(=O)/C(C#N)=C/c1ccccc1F (configuration not stated)	-2.03	-4.1	5.6	33.5*	17.3	2.4	82.1*	77.9*
CCCCNC(=O)C1(C)CCCCN1C(=O)c1ccc(F)c(C)c1 (configuration not stated)	/	/	-0.1	-4.2	/	/	/	/
COc1ccc(Cc2c(-c3ccccc3)nc3ccc(Cl)cn23)c(C)c1	/	/	4.6	-6.7	/	/	/	/
O=C/C(=C\Nc1ccccn1)c1nc2cc(Cl)ccc2o1	-1.06	13.0	-1.2	-2.2	-22.4	12.8	/	/
Oc1cc(NCCN2CCOCC2)cc2cccnc12	/	6.3	-7.0	51.0*	29.8	/	-4.5	3.6
O=[S@]1Oc2ccccc2-c2ccccc21	/	4.3	-6.3	24.5*	-7.5	/	83.4*	98.8*
CCCOC(=O)CSc1nnc(-c2cc(OC)c(OC)c(OC)c2)o1	-0.577	-1.1	0.2	74.1*	3.0	15.8	4.8	3.0
Cc1ccc(/C=C/C(=O)Nc2cccc3ncccc23)o1	-1.14	2.5	4.8	42.5*	0.3	-9.4	29.5*	32.9*
COC(=O)[C@]12CCCCC=C1N(Cc1cccc3ccccc13)C(=O)[C@H](CC(=O)NCc1ccc(C)o1)C2	/	/	15.8	10.5	/	/	/	/
Fc1ccccc1C1CC(c2ccco2)=Nc2ccccc2S1 (configuration not stated)	-0.834	-3.7	4.1	43.2*	-6.5	/	2.2	91.5*
COC(=O)c1cccc(NC(=O)CC2C(=O)NCCN2C(=O)Nc2cc(C)cc(C)c2)c1 (configuration not stated)	/	-3.5	-0.4	7.7	2.1	/	/	/
Cc1cn([C@H]2C[C@H](O)[C@@H](/C=C/C(=O)NCc3ccc(N(C)C)cc3)O2)c(=O)[nH]c1=O	/	/	7.8	-4.1	/	/	/	/
CCCCCCCN(C(=O)CCl)c1cccc(C)c1	-3.02	-2.3	-5.9	4.0	20.2	8.6	/	/
OC(CSc1ccccc1)CN1CCN(c2ccc(Cl)cc2)CC1 (configuration not stated)	/	-12.2	3.1	-4.0	-13.0	/	/	/
COCCNC(=S)N1CCC2CC1c1cc(-c3ccc4c(c3)OCO4)ccc12 (configuration not stated)	/	/	2.4	-8.0	/	/	/	/
CC[C@@H](NCCCn1cnc2c(SC)ncnc21)c1ccccc1	/	-1.6	8.3	0.3	/	/	/	/
Cc1ccc(/C=C2/CNC/C(=C/c3ccc(C)cc3)C2=O)cc1	/	0.3	1.0	95.5*	2.1	/	100.0*	94.3*
CCOc1ccc(NC(=O)CN(C)C(=O)c2ccc(-c3ccc(C(C)=O)cc3)o2)cc1OCC	/	3.7	0.6	-0.9	4.7	/	/	/
O=C(NC1CCCCC1)C(c1ccccc1)n1c(=O)c(-c2ccco2)nc2ccccc21 (configuration not stated)	/	/	-8.8	86.5*	/	/	96.6*	54.3*
CS(=O)(=O)N(CC(=O)NCCSCc1cccc(Cl)c1)c1ccc2c(c1)OCO2	-0.59	-8.7	2.2	-1.3	2.0	1.9	/	/
O=c1[nH]cnc2c1N=C(c1cccc([N+](=O)[O-])c1)CC(c1ccccc1)N2 (configuration not stated)	-1.13	-16.8	-5.3	45.0*	-2.6	-13.5	10.2	25.8*

Screening data from PubChem.
